Bioassay records: PubChem, several laboratories
Only some compounds are listed: those with a hit (about 6.9% of all), similar ones and a draw of the others.
tolC growth inh: growth inhibitors of E. coli tolC mutant, primary screen, strain BW25113 ΔtolC::kan, 384-well; 2.2% of 65,000 active; growth inhibition, % at 10 µM (by protocol); OD615;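 active = growth inhibition at or above a cutoff equal to the mean over every tested compound plus 3 SD, cut at about 60% in these data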;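 also: growth measured after 20 h incubation at 37 °C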
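test system = E. coli BW25113 ΔtolC::kan bacteria | medium = LB with kanamycin 50 µg/mL | signal = OD at 615 nm | schedule = 37 °C, 20 h exposure | evaluation = % inhibition of E. coli growth | compound dosing = one dose of 10 µM final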
FAK blocker: FAK kinase inhibitors, primary screen, biochemical; inhibition, %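 (tested at 7 µM)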; AID 727, 2007; biochemical FAK kinase activity assay; 0.84% of 97,000 active; Focal adhesion kinase 1 (Homo sapiens), Q05397; in the data active = inhibition above about 19%;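 also: 0% = DMSO and 100% = reference compound high control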
Target sequence (Q05397 whole entry, looked up): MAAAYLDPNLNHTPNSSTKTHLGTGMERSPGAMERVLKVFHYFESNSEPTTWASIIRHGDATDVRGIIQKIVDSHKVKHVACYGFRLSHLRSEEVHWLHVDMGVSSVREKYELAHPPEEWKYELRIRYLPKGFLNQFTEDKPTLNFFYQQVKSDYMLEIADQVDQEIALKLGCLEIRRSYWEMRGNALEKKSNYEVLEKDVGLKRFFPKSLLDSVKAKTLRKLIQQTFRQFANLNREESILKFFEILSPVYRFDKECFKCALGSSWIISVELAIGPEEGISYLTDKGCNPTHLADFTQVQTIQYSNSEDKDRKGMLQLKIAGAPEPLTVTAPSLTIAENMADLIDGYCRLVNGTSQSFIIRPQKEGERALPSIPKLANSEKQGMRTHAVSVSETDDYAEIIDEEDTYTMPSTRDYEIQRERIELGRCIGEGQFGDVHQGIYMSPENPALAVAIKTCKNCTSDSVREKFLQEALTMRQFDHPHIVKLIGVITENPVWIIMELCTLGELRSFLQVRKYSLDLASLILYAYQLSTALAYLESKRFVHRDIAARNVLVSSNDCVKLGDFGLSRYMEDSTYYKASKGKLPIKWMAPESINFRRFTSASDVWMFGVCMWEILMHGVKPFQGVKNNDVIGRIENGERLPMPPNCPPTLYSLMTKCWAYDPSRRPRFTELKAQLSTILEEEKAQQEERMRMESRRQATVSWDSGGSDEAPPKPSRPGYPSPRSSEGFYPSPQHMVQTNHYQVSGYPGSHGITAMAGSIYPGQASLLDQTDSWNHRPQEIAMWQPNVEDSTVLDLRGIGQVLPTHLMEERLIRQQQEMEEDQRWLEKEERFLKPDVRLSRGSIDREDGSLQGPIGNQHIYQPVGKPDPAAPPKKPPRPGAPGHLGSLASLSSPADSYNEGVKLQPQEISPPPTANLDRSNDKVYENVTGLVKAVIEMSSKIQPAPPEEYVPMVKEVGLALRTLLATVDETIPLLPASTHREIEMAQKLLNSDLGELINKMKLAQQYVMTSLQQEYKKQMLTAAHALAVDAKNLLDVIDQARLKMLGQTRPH
Calb biofilm kill: clotrimazole potentiators killing Candida biofilms, primary screen, with clotrimazole, Alamar Blue; C. albicans biofilm + clotrimazole; inhibition, % at 6 µM; 0.14% of 85,000 active; AID 834, 2007;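 active = inhibition above 20%; inactive = inhibition below 20%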;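 also: preformed 24 hr biofilms exposed to compound for 48 hr; 0% = biofilm without compound and 100% = blank killed by clotrimazole plus chlorhexidine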
PostGolgi yeast: phenotypic screen on post-Golgi transport, primary screen; post-Golgi transport phenotypic cell assay; inhibition, % at 10 µM; 0.9% of 98,000 active;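 also: yeast cells grown in 1536-well plates; yeast grown about 18 h at 30C before absorbance read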
Pyk2 oligo antag: antagonists of Pyk2 self-association, primary screen, Q293 cells, FERM NanoBiT luminescence, HTS; 0.83% of 99,000 active; z-score (the deposit names both 25 µM and 10 µM); stronger effect = lower value; Protein-tyrosine kinase 2-beta (Homo sapiens), Q14289;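 active = Z-score of -3 or lower, scaled per plate to the spread of control and sample wells; inactive = z-score above -3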;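 also: negative z-score means lost luminescence so less FERM oligomerization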
PostGolgi ctrl: growth inhibition of yeast control strain, primary screen, counter-screen for post-Golgi transport modulator project; efflux-deficient yeast background strain, growth absorbance A615, 16 h; inhibition, % at 10 µM; 5% of 98,000 active
The depositor's hits bear a star; / = not tested or not shown. Rule as the data show it, unless noted: active = inhibition above about 30%; inactive = the rest.

SMILES	tolC growth inh	FAK blocker	Calb biofilm kill	PostGolgi yeast	Pyk2 oligo antag	PostGolgi ctrl
COc1ccc(C2CCN(Cc3cccnc3)CC2O)cc1 (stereo unspecified)	-21.5	-5.3	6.5	18.8	-0.76	-0.5
Cc1cc(N2CCN(C(=O)c3ccco3)CC2)n2nc(C)c(-c3ccc(Cl)cc3)c2n1	-1.0	/	1.5	/	/	/
Cc1ccc2[nH]c(=O)c(C(c3nnnn3C(C)(C)C)N(Cc3ccco3)CC3CCCO3)cc2c1 (stereo unspecified)	-16.6	0.2	3.9	9.2	0.32	-5.9
CC(C)(C)OC(=O)N1CCC[C@H]1c1nnc(SCc2ccc(Cl)cc2Cl)o1	88.7*	4.4	3.9	17.8	-2.14	14.7
Cc1nn(-c2ccc(Cl)cc2)c2sc(C(=O)N3CCN(C(=O)c4ccco4)CC3)cc12	9.3	/	7.8	/	/	/
Cc1ccc(S(=O)(=O)NNC(=O)c2cc3cc4ccccc4nc3s2)cc1	/	8.2	/	7.3	-0.77	-9.0
COc1ccc(CNC2CC(=O)N(C)C2=O)cc1 (stereo unspecified)	-10.6	/	-1.6	10.6	-0.4	35.0*
O=C(COc1ccc(Cl)cc1Cl)NCCC1=CCCCC1	/	0.5	/	-18.4	0.09	48.3*
CCCCN(CCCNC(=O)c1c(C)cc(=O)oc1C)c1ccccc1	33.0	9.3	8.6	-6.9	0.12	32.3*
C=C(Cl)COc1ccc2c(CC)cc(=O)oc2c1	-0.8	1.4	9.0	-8.3	-1.1	7.3
CCCCN(CCCNC(=O)CN1C(=O)COc2ccccc21)c1ccccc1	61.2*	/	9.1	-6.9	0.95	18.7
CC1CC(C)CN(c2ncnc3c2cnn3Cc2ccc(Cl)cc2)C1 (stereo unspecified)	80.9*	2.7	-5.4	4.1	-0.34	50.8*
COc1cnn(-c2ccccc2)c(=O)c1SCc1ccc(Cl)c(Cl)c1	/	2.7	/	1.6	-1.56	60.3*
COc1cc(OC)cc(C(=O)Nc2ccc(-n3cnnn3)c(C)c2)c1	-2.3	-5.2	5.8	5.9	-0.44	13.2
O=C1C(=O)N(CCCN2CCOCC2)C(c2cccs2)/C1=C(/O)c1ccc2c(c1)OCO2 (stereo unspecified)	-7.7	-4.4	1.3	3.8	/	3.6
CC1(C)CC2CC(C)(CN2C(=O)c2cc(-c3ccccc3O)on2)C1 (stereo unspecified)	94.9*	1.2	3.4	11.1	/	78.2*
Cc1ccccc1-n1c(Cn2c(=O)sc3ccccc32)nnc1SC(C)C	17.4	/	14.4	4.3	/	15.1
OC(COc1ccc2ccccc2c1Br)Cn1ccnc1 (stereo unspecified)	98.7*	3.0	-7.7	-5.5	1.42	7.1
CCc1cc2c3c(c(=O)oc2cc1O)CCCC3	60.6*	0.4	0.6	7.3	1.28	27.4
N#CC1=C(N)Oc2ccc3ccc(O)cc3c2C1c1cccnc1 (stereo unspecified)	/	7.5	/	-6.2	-3.2*	-1.5
Cn1c(=S)n(/N=C/c2ccc3c(c2)OCO3)c2ccccc21	-22.9	-0.6	-5.0	1.8	-0.2	-6.3
CCOC(=O)N1CCN(CC(O)c2ccc3cc[nH]c3c2)CC1 (stereo unspecified)	4.6	-3.2	1.1	2.4	/	3.2
N#CCC(CNc1ncc(C(F)(F)F)cc1Cl)OC(=O)c1ccc(Cl)cc1 (stereo unspecified)	/	-1.1	/	9.8	0.08	26.3
Cc1cc(C)c(C)c(OCC(=O)N2CCOCC2)c1	/	0.8	2.8	-9.0	-0.12	5.5
COCCn1nnnc1C(c1ccc(OC)cc1OC)N1CCN(c2ccccc2F)CC1 (stereo unspecified)	4.5	4.8	7.5	-3.0	-4.4*	5.9
SMILES	tolC growth inh	FAK blocker	Calb biofilm kill	PostGolgi yeast	Pyk2 oligo antag	PostGolgi ctrl
Cc1cc(C(C)(C)C)ccc1OCCN1CCCC1	/	-1.6	6.5	66.8*	0.93	29.1
COc1ccc(OC)c(CN2CCN(C(=O)c3cccc4ccccc34)CC2)c1	3.5	-5.6	-1.0	2.8	-0.58	33.6*
CCC(=O)c1ccc(N2CCCC2)c(F)c1	/	0.7	8.7	/	0.69	/
CCOC(=O)CN1CC23C=CC(O2)C(C(=O)Nc2cc(OC)ccc2OC)C3C1=O (stereo unspecified)	0.0	/	1.8	-5.4	/	1.1
CN(Cc1ccccc1)C(=O)CSc1nc2ccccc2c(=O)n1Cc1ccco1	67.2*	7.6	1.0	7.2	-1.57	55.9*
COc1cc(/C=N/S(=O)(=O)CCc2ccccc2)cc(OC)c1O	/	/	/	/	0.37	/
COc1ccccc1/C=C/C(=O)N1CCOCC1	/	-2.3	4.4	-9.2	-0.26	35.2*
CCN(CC)CCn1nc(C)nc1-c1ccccc1O	6.6	-2.4	4.3	40.4*	0.66	-5.8
Clc1ccc(-c2nnc3n2CCCCC3)cc1	/	-1.1	1.8	-3.9	-0.22	7.6
CC(=O)Nc1sc2c(c1C#N)CCCC2	/	0.4	1.5	7.8	0.28	9.4
O=C(N/N=C/c1ccc2c(c1)OCO2)c1cc(-c2ccc(F)cc2)nc2ccccc12	/	/	/	/	-0.01	/
CCCCN1C(=O)C2ON(c3ccccc3C)C(c3ccco3)C2C1=O (stereo unspecified)	61.1*	-4.1	7.5	-13.7	-1.04	24.6
c1ccc(Cn2ncc3c(NCc4ccco4)ncnc32)cc1	6.5	/	6.2	-4.7	0.24	-10.9
O=C(OCC(=O)N1CCCCC1)c1c[nH]c(=O)[nH]c1=O	-16.0	-0.9	5.4	6.6	0.43	-0.6
CCc1ccc(N2CC(C)Cn3c2nc2c3c(=O)n(CCN3CCOCC3)c(=O)n2C)cc1 (stereo unspecified)	-0.5	0.4	6.0	5.0	-0.2	13.8
CC(C)Sc1nnc(Cn2c(=O)sc3ccccc32)n1-c1ccccc1	0.9	/	-7.8	3.5	/	32.0*
Cc1nc(-c2cccc(NS(=O)(=O)c3cccc4ccccc34)c2)cs1	/	0.3	-1.6	-3.7	-1.59	62.5*
COc1ccccc1-c1cc(C(F)(F)F)nc(N2CCOCC2)n1	61.6*	-3.4	-2.5	-3.2	1.42	16.3
O=S(=O)(c1cccs1)N1CCN(CC(O)COc2cc(Cl)ccc2Cl)CC1 (stereo unspecified)	27.4	-3.7	6.6	2.2	-1.05	32.8*
O=C(NCc1ccc(F)cc1)c1c(O)c2cccc3c2n(c1=O)CCC3	-35.0	/	7.0	-0.5	0.59	-12.5
O=C1C(Cl)=C(N2CCCCC2)C(=O)C(Cl)=C1c1cnc(N2CCCCC2)s1	/	3.4	0.7	/	-0.1	/
CS(=O)(=O)N1CCC(C(=O)Nc2cc(C(F)(F)F)ccc2Cl)CC1	0.2	-1.4	9.0	4.3	0.67	-9.6
O=C(CNCCC1=CCCCC1)Nc1ccccc1N1CCCCC1	100.0*	-3.1	6.0	1.7	-1.4	27.0
CCCS(=O)(=O)c1nnnn1-c1cccc(OC)c1	40.5	/	7.9	54.9*	-2.27	29.1
